VIM-2 inhibitor = VIM-2 metallo-beta-lactamase inhibitors, primary screen, biochemical, epi-absorbance readout, Pseudomonas aeruginosa enzyme | purified VIM-2, nitrocefin hydrolysis, epi-absorbance fluorescence | inhibition, % at 5.6 µM | 290,000 compounds, 0.89% hits | AID 1527, 2009;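 active = inhibition above the mean of all tested compounds plus 3 SD, cutoff set per screening run, cut at about 7.5% in these data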;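 note: red hydrolysis product quenches plate fluorescence so inhibitors raise well fluorescence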
DNA FID counter = compounds displacing fluorescent DNA intercalator, primary screen, artefact control for HCV NS3 helicase inhibitor project, biochemical, FID fluorescence | DNA fluorescent intercalator displacement | inhibition, % at 7.9 µM | 290,000 compounds, 0.17% hits | AID 1845, 2009; in the data active = inhibition above about 37%;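 note: higher means more ethidium bromide displaced from hairpin DNA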
IMP-1 inh-1 = IMP-1 metallo-beta-lactamase inhibitors, primary screen, biochemical, epi-absorbance readout, Pseudomonas aeruginosa enzyme; metallo-beta-lactamase IMP-1 (Pseudomonas aeruginosa); purified IMP-1, nitrocefin hydrolysis, epi-absorbance fluorescence; inhibition, % at 5.6 µM; 290,000 compounds, 0.45% hits; AID 1556, 2009;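 active = inhibition above the mean plus 3 SD of all compounds in the same screening run, cut at about 4.5% in these data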
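Material – recombinant IMP-1 enzyme, purified · Amount – IMP-1 0.2 nM before substrate addition · Medium – HEPES buffer pH 7.1 with ZnSO4 and Brij 35 · Timing – 25 °C, 15 min preincubation, 25 min reaction · Measured by – plate fluorescence quenching by hydrolysis product, ex 480/em 530 nm · Read-out – percent enzyme inhibition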
UBC9 SUMO inh = inhibitors of in vitro SUMOylation cascade, primary screen, biochemical, HTRF, uHTS; HTRF SUMOylation assay, SAE1/SAE2 + UBC9; 290,000 compounds, 0.36% hits; inhibition, % at 35 µM; AID 2006, 2009; SUMO-conjugating enzyme UBC9 (Homo sapiens), P63279; in the data active = inhibition above about 50%, passing the limit was not always enough
Target sequence (P63279 whole entry, looked up): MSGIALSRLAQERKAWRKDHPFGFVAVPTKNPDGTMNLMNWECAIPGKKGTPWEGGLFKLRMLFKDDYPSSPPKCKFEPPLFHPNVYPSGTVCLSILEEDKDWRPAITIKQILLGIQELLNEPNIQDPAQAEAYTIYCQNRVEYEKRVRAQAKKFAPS
NALP1 yeast inh = NALP1 inflammasome inhibitors in reconstituted yeast, colorimetric, S. cerevisiae, triplicate retest | S. cerevisiae NALP1/ASC/caspase-1 growth, X-gal OD620, 72 h | inhibition, % at 10 µM | 280,000 compounds, 0.61% hits | AID 2071, 2009; in the data active = inhibition mostly above about 24%, no sharp cut-off; inactive = mostly below about 32%
SUMO Mot1 rescue = yeast Mot1-301 growth rescue at high temperature, primary screen, SUMOylation pathway inhibitor project, S. cerevisiae, ATP luminescence, 38.5C; 320,000 compounds, 1% hits; growth rescue, % at 18.8 µM; AID 2716, 2010; S. cerevisiae Mot1-301 growth rescue; percent above DMSO median, 100 means doubled;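 active = every valid replicate shows activation above 250% relative to neutral control wells; inactive = the rest, any valid replicate at or below 250%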
IMP-1 inh-2 = IMP-1 metallo-beta-lactamase inhibitors, confirmation, selectivity assay for selective VIM-2 inhibitor project, biochemical, epi-absorbance readout, triplicate; AID 1856, 2009; 1,300 tested, under 10 active; inhibition, % at 5.6 µM; purified IMP-1, nitrocefin hydrolysis, epi-absorbance fluorescence; shares compounds with VIM-2 inhibitor; call rule not given here
VIM-2 FRET inh = VIM-2 inhibitors in FRET format, confirmation, artefact control for selective VIM-2 inhibitor project, biochemical, epi-absorbance artifact exclusion | AID 1857, 2009 | shares compounds with VIM-2 inhibitor | purified VIM-2, CCF2 FRET substrate hydrolysis | 1,300 compounds, 23% hits | inhibition, % at 5.6 µM;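 active = inhibition above the mean of all tested compounds plus 3 SD, cut at about 19% in these data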
TEM-1 inh = TEM-1 serine beta-lactamase inhibitors, counter-screen for VIM-2 inhibitor project, biochemical, epi-absorbance, HTS; inhibition, % at 5.6 µM; 1,300 compounds, 3% hits; shares compounds with VIM-2 inhibitor; Purified TEM-1, nitrocefin hydrolysis, epi-absorbance fluorescence;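 active = inhibition above that campaign's mean inhibition plus 3 SD, cut at about 0.46% in these data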
Target sequence (P62593 whole entry, looked up): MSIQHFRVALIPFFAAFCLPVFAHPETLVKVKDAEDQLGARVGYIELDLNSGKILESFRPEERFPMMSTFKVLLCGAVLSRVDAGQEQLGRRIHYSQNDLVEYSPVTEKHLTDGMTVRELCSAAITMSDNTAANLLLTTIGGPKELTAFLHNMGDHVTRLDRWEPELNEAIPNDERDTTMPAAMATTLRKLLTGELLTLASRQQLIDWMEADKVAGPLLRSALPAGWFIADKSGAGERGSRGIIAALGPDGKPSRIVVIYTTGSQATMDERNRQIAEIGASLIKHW
VIM-2 inh conf = VIM-2 metallo-beta-lactamase inhibitors, confirmation, biochemical, epi-absorbance, hits shared with IMP-1 screen | shares compounds with VIM-2 inhibitor | purified VIM-2, nitrocefin hydrolysis | inhibition, % at 5.6 µM | 1,300 compounds, 96% hits | AID 2187, 2009;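 active = inhibition of the VIM-2 beta-lactamase enzyme above about 11% from the earlier first-round screen, limit read from the data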
Of the large screens only hits and unclear results are named; the others gave an inactive call (follow-up assays come after a bar, where shown). This is a sample that favours compounds with a hit; in the whole collection about 2.9% have one here.

Cn1ncnc2c(=O)n(C)c(=O)nc1-2	UBC9 SUMO inh 102 (no result: VIM-2 inhibitor, DNA FID counter, IMP-1 inh-1)
C=CCn1c(O)c(C=NCCCn2ccnc2)c(=O)[nH]c1=O	VIM-2 inhibitor 23 | IMP-1 inh-2 inactive | VIM-2 FRET inh inactive | TEM-1 inh inactive | VIM-2 inh conf 37
O=[N+]([O-])c1ccc(NCc2ccc(Cl)cc2)c2ccncc12	none
CCOc1ccc(N2C(=O)/C(=C/c3ccco3)C(=O)NC2=S)cc1	none
CCN(CC)C(=O)COc1cc(C)cc2oc(=O)c3c(c12)CCCC3	none
CC(C)c1ccc(C2NCc3ccccc3-n3cccc32)cc1 (centres undefined)	NALP1 yeast inh 38
C[C@@H]1CN(C2CCC(C#N)(c3ccc(F)cc3)CC2)CC[C@]1(C(=O)O)c1ccccc1 (some centres undefined)	none (no result: VIM-2 inhibitor, DNA FID counter, IMP-1 inh-1, UBC9 SUMO inh, NALP1 yeast inh)
CC/C(=N\Nc1ccccc1)c1c(O)n(-c2ccc(OC)cc2)c(=O)[nH]c1=O	none
C=Cn1ccnc1P(=S)(c1ccc(Cl)cc1)c1nccn1C=C	none (no result: SUMO Mot1 rescue)
CC(C)(C)C(=O)O[C@H]1CC[C@@]2(C)C(=CC(=O)C3C2CC[C@]2(C)C(=O)CCC32)C1 (some centres undefined)	none (no result: VIM-2 inhibitor, DNA FID counter, IMP-1 inh-1, UBC9 SUMO inh, NALP1 yeast inh)
Cc1cc(OCC(=O)NCc2ccncc2)c2c3c(c(=O)oc2c1)CCC3	VIM-2 inhibitor 72 | IMP-1 inh-2 inactive | VIM-2 FRET inh inactive | TEM-1 inh inactive | VIM-2 inh conf 78
CO[C@@H]1C=CC23c4cc5c(cc4CO[C@]2(O)CN(C)[C@H]3C1)OCO5 (some centres undefined)	none (no result: VIM-2 inhibitor, DNA FID counter, IMP-1 inh-1, UBC9 SUMO inh, NALP1 yeast inh)
COc1ccc(-n2nc(C(=O)NCC(=O)N3CCC4(CC3)OCCO4)c3ccccc3c2=O)c(OC)c1	none
O=C1CN=C(c2ccc(Cl)cc2)c2oc3ccccc3c2N1	none (no result: NALP1 yeast inh)
O=[N+]([O-])c1ccc(N2CCCC2)cc1N/N=C1\CN2CCC1CC2	VIM-2 inhibitor 13 | IMP-1 inh-2 inactive | VIM-2 FRET inh 32 | TEM-1 inh inactive | VIM-2 inh conf 25
Cc1cc(C(=O)CS(=O)(=O)c2ccccc2)cc(C)c1OC(=O)N(C)C	none
COP(=O)(OC)C(O)C(Cl)(Cl)Cl (centres undefined)	none
C#CC[N+]1(C)[C@@H]2CC(OC(=O)C(CO)c3ccccc3)C[C@H]1C(O)C2 (some centres undefined)	none
CN1C(=O)CN=C(c2ccc(Cl)cc2)c2cc(Cl)ccc21	none
COc1cc(CNCCc2c[nH]c3ccccc23)cc(OC)c1	none
O=c1cccc2n1CC1CC2CN(c2nc(N3CCCCC3)nc(N3CCCCC3)n2)C1 (centres undefined)	none (no result: SUMO Mot1 rescue)
CCCC(C)C1(CC)C(=O)NC(=Nc2ccc(OC)cc2)NC1=O (centres undefined)	none
CCC/C=N/O	none (no result: VIM-2 inhibitor, DNA FID counter, IMP-1 inh-1, UBC9 SUMO inh, NALP1 yeast inh)
COc1ccc2oc3c(c2c1)NC(=O)CN=C3c1ccccc1	NALP1 yeast inh 23
Cn1nc(-c2ccc(OCC(=O)N3CCN(Cc4ccccc4)CC3)cc2)c2ccccc2c1=O	VIM-2 inhibitor 13 | IMP-1 inh-2 inactive | VIM-2 FRET inh inactive | TEM-1 inh inactive | VIM-2 inh conf 28
Cc1cc(OCC(=O)NC(Cc2ccc(Cl)cc2)C(=O)O)c2c3c(c(=O)oc2c1)CCCC3 (centres undefined)	VIM-2 inhibitor 33 | IMP-1 inh-2 inactive | VIM-2 FRET inh 47 | TEM-1 inh 0.6 | VIM-2 inh conf 37
Nc1c(C(=O)NCCN2CCOCC2)c2nc3ccccc3nc2n1Cc1ccco1	VIM-2 inhibitor 15 | IMP-1 inh-2 inactive | VIM-2 FRET inh inactive | TEM-1 inh inactive | VIM-2 inh conf 29
CN1CCN(c2ccc(N)cc2)CC1	VIM-2 inhibitor 37 | IMP-1 inh-2 inactive | VIM-2 FRET inh inactive | TEM-1 inh inactive | VIM-2 inh conf 59
C[C@@H]1CC[C@@]2(NC1)O[C@H]1C[C@H]3[C@@H]4CC=C5C[C@@H](O)CC[C@]5(C)[C@H]4CC[C@]3(C)[C@H]1[C@@H]2C	NALP1 yeast inh 36
O=C(c1ccc(Cl)cc1)C1CCCN(Cc2ccc3ncccc3c2)C1 (centres undefined)	SUMO Mot1 rescue 258
COc1cccc(-n2c(=S)[nH]c3ccccc3c2=O)c1	none
CCOc1cc(-c2nc3c(C)cccn3c2NCC2CCCO2)ccc1O (centres undefined)	UBC9 SUMO inh 52
COc1cc(CC2(CCc3ccncc3)C(=O)NC(=O)NC2=O)cc(OC)c1OC	none
CC(C)C(=O)Nc1ccc(N2CCN(C)CC2)c(F)c1	SUMO Mot1 rescue 423
CCN1CCN(c2ccc(N)cc2)CC1	VIM-2 inhibitor 38 | IMP-1 inh-2 inactive | VIM-2 FRET inh inactive | TEM-1 inh inactive | VIM-2 inh conf 27
CN1CCc2cc3c(c4c2C1Cc1ccccc1-4)OCO3 (centres undefined)	VIM-2 inhibitor 19 | IMP-1 inh-2 inactive | VIM-2 FRET inh inactive | TEM-1 inh inactive | VIM-2 inh conf 11
COc1ccc2c(c1)NP(=S)(Oc1ccccc1)N2 (centres undefined)	UBC9 SUMO inh 53
O=C1N[C@H](Cc2ccccc2)C(=O)N2[C@@H]3[C@H](C[C@@H]12)c1ccccc1N3OOSc1ccccc1	none (no result: VIM-2 inhibitor, DNA FID counter, IMP-1 inh-1, UBC9 SUMO inh, NALP1 yeast inh)
Cc1ccc(N=C(N(C)C)P(=O)(N(C)C)N(C)C)cc1	DNA FID counter 56, NALP1 yeast inh 24
Cc1ccccc1N1C(=O)/C(=C/c2ccco2)C(=O)NC1=S	UBC9 SUMO inh 97
c1cncc(CNC2=NCCCCC2)c1	none (no result: NALP1 yeast inh)
CCCCC(=O)N/N=C/c1c(O)n(-c2cccc3ccccc23)c(=O)[nH]c1=O	none
COc1ccc2[nH]cc(C(=O)CN(C)C)c2c1	none (no result: VIM-2 inhibitor, DNA FID counter, IMP-1 inh-1, UBC9 SUMO inh, NALP1 yeast inh)
